The values below come from ChEMBL document CHEMBL2346629, “Discovery and characterization of novel allosteric FAK inhibitors” (Eur J Med Chem, 2013).

Bounds are passed on as bounds.

For experiment [1], the target named is Tyrosine-protein kinase Yes (Homo sapiens, UniProt P07947). Nature of the experiment: Inhibition of YES (unknown origin) using [gamma-33P]ATP. A digest of the protocol:
(§1)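 Radiometric kinase profiling service covering 288 kinases (261 wild-type, 27 mutant). Inhibition was read as incorporation from [γ-³³P]ATP.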

For experiment [2], the target named is Mast/stem cell growth factor receptor Kit (Homo sapiens, UniProt P10721, D816V). Nature of the experiment: Inhibition of c-Kit D816V mutant (unknown origin) using [gamma-33P]ATP. Put shortly:
as §1

Experiment [3] concerns the target Mitogen-activated protein kinase kinase kinase 9 (Homo sapiens, UniProt P80192). Nature of the experiment: Inhibition of MLK1 (unknown origin) using [gamma-33P]ATP. A digest of the protocol:
as §1

In experiment [4] the target is Mitogen-activated protein kinase kinase kinase kinase 4 (Homo sapiens, UniProt O95819). Nature of the experiment: Inhibition of HGK (unknown origin) using [gamma-33P]ATP. Put shortly: as §1
Chain of Mitogen-activated protein kinase kinase kinase kinase 4 (O95819 whole entry): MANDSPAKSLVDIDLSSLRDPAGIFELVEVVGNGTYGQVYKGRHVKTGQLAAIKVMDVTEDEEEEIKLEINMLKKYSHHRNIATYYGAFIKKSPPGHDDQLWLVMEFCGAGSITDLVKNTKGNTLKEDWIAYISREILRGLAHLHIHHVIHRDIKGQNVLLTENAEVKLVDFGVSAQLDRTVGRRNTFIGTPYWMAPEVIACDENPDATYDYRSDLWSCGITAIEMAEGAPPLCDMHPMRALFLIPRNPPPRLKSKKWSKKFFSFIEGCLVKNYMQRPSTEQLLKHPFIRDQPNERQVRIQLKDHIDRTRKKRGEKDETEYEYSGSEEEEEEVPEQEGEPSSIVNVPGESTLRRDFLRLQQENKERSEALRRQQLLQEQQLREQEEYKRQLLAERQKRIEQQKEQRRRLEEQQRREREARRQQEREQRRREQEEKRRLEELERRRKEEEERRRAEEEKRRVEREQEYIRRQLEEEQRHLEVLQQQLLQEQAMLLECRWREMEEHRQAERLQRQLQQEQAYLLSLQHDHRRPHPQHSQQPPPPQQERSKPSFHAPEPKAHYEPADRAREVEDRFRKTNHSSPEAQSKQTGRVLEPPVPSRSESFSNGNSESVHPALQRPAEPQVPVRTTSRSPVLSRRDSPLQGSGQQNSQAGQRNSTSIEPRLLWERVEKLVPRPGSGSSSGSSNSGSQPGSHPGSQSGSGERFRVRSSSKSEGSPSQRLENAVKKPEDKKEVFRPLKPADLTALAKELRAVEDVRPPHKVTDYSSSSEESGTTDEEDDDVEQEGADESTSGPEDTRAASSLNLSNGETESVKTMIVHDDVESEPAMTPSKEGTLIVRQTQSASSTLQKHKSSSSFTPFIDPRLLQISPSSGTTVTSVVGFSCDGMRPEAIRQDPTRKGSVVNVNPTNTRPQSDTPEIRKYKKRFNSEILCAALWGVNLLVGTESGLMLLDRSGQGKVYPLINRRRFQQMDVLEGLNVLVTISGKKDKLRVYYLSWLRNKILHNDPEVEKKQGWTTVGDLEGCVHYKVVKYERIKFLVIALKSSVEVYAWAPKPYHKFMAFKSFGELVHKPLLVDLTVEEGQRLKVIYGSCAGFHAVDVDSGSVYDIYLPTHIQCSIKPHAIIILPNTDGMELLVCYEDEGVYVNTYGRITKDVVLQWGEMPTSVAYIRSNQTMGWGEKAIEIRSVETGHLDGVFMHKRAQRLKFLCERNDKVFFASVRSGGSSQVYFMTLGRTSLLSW
Experiment [5] deals with Myosin light chain kinase, smooth muscle (Homo sapiens, UniProt Q15746). As to the kind of experiment: Inhibition of MLCK (unknown origin) using [gamma-33P]ATP. A digest of the protocol: as §1
Experiment [6] concerns the target Mitogen-activated protein kinase kinase kinase kinase 2 (Homo sapiens, UniProt Q12851). As to the kind of experiment: Inhibition of GCK (unknown origin) using [gamma-33P]ATP. Put shortly:
as §1

Experiment [7] deals with Tyrosine-protein kinase Fgr (Homo sapiens, UniProt P09769). Nature of the experiment: Inhibition of FGR (unknown origin) using [gamma-33P]ATP. Put shortly:
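Reaction Biology HotSpot radiometric profiling panel of 288 kinases (261 wild-type, 27 mutant). Kinase activity was read out by incorporation of [γ-33P]ATP.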

In experiment [8] the target is Tyrosine-protein kinase Fyn (Homo sapiens, UniProt P06241). Nature of the experiment: Inhibition of FYN (unknown origin) using [gamma-33P]ATP. A digest of the protocol:
as §1

In experiment [9] the target is Serine/threonine-protein kinase Chk2 (Homo sapiens, UniProt O96017). Nature of the experiment: Inhibition of CHK2 (unknown origin) using [gamma-33P]ATP. A digest of the protocol:
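Radiometric profiling across 288 kinases (261 wild-type, 27 mutant), run as an outsourced service. Inhibition read out as [gamma-33P]ATP incorporation into substrate.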

Experiment [10] concerns the target T1, Protein-tyrosine kinase 2-beta (Homo sapiens, UniProt Q14289). Nature of the experiment: Inhibition of human 6His-tagged unphosphorylated PYK2 (1 to 967) using Poly-(GT)-biotin as substrate by AlphaScreen assay in presence of [gamma-33P]ATP.
Experiment [11] has as its target T1, Protein-tyrosine kinase 2-beta. Nature of the experiment: Inhibition of human GST-tagged phosphorylated full length PYK2 (1 to 967) using Poly-(GT)-biotin as substrate by HTRF analysis in presence of [gamma-33P]ATP.
A short description of experiment [12]: Inhibition of PDGFRa D824V mutant (unknown origin) using [gamma-33P]ATP. Set-up: species or system Homo sapiens.
The target in experiment [13] is T2, Focal adhesion kinase 1 (Homo sapiens, UniProt Q05397). As to the kind of experiment: Inhibition of human FLAG-tagged unphosphorylated full length FAK expressed in baculovirus expression system incubated for 60 mins prior to 1000 uM of ATP addition by AlphaScreen assay.
T2 sequence (Q05397 whole entry): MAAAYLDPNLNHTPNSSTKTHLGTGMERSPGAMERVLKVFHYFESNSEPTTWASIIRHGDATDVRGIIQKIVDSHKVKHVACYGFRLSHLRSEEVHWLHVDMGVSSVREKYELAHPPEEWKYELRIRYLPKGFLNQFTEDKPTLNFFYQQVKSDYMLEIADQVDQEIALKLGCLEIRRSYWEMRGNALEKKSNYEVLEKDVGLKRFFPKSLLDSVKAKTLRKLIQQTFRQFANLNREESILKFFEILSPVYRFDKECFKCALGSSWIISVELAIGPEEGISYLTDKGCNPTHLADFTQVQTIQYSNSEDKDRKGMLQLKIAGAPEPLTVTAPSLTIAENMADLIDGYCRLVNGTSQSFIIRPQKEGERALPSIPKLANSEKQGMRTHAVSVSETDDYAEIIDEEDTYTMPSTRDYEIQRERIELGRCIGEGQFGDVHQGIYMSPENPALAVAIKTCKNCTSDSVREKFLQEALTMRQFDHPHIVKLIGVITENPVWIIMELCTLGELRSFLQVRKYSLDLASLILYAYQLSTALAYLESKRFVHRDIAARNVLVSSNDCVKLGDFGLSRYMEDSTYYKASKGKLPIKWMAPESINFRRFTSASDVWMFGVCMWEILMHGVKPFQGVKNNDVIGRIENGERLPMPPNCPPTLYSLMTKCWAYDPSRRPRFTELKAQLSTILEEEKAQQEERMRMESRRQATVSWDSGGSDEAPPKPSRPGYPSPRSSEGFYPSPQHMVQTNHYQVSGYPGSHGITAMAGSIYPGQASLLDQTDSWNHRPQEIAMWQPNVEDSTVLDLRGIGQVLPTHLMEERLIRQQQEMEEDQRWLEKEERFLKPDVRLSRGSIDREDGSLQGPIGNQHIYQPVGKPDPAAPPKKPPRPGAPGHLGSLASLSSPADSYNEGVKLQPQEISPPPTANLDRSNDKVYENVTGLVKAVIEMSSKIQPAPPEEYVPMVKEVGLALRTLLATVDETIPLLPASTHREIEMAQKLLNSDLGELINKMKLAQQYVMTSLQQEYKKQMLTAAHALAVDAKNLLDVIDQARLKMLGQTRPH
Experiment [14] addresses T2, Focal adhesion kinase 1. As to the kind of experiment: Inhibition of human FLAG-tagged unphosphorylated full length FAK expressed in baculovirus expression system incubated for 5 mins prior to 1000 uM of ATP addition by AlphaScreen assay.
In experiment [15] the target is T2, Focal adhesion kinase 1. As to the kind of experiment: Inhibition of human FLAG-tagged unphosphorylated full length FAK expressed in baculovirus expression system incubated for 60 mins prior to 0.5 uM of ATP addition by AlphaScreen assay.
In experiment [16] the target is T2, Focal adhesion kinase 1. Nature of the experiment: Inhibition of human FLAG-tagged unphosphorylated full length FAK expressed in baculovirus expression system incubated for 5 mins prior to 0.5 uM ATP addition by AlphaScreen assay.
Experiment [17] concerns the target T2, Focal adhesion kinase 1. Nature of the experiment: Inhibition of human GST-tagged phosphorylated full length FAK incubated for 60 mins prior to 1000 uM of ATP addition by HTRF analysis.
Experiment [18] has as its target T2, Focal adhesion kinase 1. Nature of the experiment: Inhibition of human GST-tagged phosphorylated full length FAK incubated for 5 mins prior to 1000 uM of ATP addition by HTRF analysis.
The target in experiment [19] is T2, Focal adhesion kinase 1. As to the kind of experiment: Inhibition of human GST-tagged phosphorylated full length FAK incubated for 60 mins prior to 0.5 uM of ATP addition by HTRF analysis.
For experiment [20], the target named is T2, Focal adhesion kinase 1. Nature of the experiment: Inhibition of human GST-tagged phosphorylated full length FAK incubated for 5 mins prior to 0.5 uM of ATP addition by HTRF analysis.
Experiment [21] addresses T2, Focal adhesion kinase 1.
Experiment [22] addresses T2, Focal adhesion kinase 1. The source holds these as a separate data set.
Experiment [23] concerns the target T2, Focal adhesion kinase 1. This is another data set of the same source.
For experiment [24], the target named is T2, Focal adhesion kinase 1. This is another data set of the same source.

Chain of Tyrosine-protein kinase Yes (P07947 whole entry): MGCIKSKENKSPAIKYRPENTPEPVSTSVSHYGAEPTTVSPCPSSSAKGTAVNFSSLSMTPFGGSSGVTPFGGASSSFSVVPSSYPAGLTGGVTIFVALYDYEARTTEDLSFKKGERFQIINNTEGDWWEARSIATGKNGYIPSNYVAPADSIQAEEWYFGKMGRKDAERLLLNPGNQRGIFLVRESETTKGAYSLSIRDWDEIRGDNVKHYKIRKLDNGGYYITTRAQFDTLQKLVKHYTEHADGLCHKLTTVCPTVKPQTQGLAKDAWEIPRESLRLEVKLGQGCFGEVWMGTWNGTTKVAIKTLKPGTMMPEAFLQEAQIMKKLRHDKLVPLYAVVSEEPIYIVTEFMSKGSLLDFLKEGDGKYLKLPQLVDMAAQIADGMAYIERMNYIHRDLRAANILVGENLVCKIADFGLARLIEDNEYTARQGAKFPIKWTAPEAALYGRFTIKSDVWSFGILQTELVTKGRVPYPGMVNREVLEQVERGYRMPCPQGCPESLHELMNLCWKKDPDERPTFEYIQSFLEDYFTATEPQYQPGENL
Chain of Tyrosine-protein kinase Fgr (P09769 whole entry): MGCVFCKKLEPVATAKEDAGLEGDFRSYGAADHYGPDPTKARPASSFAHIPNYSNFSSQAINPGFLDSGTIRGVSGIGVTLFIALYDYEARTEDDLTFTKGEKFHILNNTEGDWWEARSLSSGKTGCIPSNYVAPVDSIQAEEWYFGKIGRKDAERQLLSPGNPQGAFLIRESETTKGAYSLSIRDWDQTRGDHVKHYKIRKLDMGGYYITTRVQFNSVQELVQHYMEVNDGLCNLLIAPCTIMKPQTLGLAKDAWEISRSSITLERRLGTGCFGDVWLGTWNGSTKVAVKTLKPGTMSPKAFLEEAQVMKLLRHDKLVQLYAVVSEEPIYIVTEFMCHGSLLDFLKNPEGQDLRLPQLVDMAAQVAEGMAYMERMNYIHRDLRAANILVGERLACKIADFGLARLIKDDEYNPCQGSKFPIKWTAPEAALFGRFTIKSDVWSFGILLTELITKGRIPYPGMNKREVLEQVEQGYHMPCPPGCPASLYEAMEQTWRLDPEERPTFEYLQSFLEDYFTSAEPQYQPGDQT
Chain of Tyrosine-protein kinase Fyn (P06241 whole entry): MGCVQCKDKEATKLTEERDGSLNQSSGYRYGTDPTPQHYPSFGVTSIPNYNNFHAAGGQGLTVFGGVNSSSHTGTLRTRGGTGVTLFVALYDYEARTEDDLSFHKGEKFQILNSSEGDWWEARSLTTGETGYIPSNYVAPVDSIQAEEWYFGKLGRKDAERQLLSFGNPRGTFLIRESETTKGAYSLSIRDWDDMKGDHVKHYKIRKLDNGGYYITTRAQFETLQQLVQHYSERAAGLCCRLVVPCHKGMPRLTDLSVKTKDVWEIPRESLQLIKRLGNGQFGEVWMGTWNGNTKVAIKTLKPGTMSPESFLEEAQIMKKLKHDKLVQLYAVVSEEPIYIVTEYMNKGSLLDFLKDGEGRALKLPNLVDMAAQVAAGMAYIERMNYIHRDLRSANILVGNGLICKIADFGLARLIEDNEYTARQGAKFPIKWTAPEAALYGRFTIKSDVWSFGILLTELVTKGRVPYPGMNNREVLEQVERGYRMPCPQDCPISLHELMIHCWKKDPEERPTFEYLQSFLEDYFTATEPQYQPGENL
Chain of Mitogen-activated protein kinase kinase kinase kinase 2 (Q12851 whole entry): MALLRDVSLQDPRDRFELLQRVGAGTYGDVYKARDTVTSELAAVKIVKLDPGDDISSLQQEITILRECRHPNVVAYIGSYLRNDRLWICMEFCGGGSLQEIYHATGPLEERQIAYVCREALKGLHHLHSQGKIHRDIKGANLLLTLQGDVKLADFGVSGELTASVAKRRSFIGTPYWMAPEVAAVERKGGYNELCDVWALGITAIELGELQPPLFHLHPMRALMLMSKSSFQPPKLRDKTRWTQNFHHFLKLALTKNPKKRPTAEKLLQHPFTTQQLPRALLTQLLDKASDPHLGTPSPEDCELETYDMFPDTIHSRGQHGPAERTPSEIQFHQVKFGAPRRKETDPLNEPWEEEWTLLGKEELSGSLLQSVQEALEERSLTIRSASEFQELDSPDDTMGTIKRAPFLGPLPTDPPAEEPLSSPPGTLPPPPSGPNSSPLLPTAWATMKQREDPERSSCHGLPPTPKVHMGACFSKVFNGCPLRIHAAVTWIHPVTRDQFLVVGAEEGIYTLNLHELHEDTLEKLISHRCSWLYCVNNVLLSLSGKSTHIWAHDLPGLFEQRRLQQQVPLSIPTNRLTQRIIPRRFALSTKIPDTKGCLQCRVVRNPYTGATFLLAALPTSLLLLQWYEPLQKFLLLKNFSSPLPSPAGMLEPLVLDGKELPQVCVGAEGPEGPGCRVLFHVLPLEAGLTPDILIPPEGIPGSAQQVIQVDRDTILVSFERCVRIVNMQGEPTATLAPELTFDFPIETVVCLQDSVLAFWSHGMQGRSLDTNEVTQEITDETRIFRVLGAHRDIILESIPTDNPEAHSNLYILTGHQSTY

For `CCc1ccc(-c2ccc3c(c2)-c2n[nH]cc2S(=O)(=O)N3C)cc1`, the IC50 in experiment [1] stood at 1.8 µM; in experiment [2] it was 2.8 µM; in experiment [3] it was 0.37 µM; in [4], 1.6 µM; in [5] it was 4 µM; in [6], 3 µM. The 50% inhibitory concentration (IC50) in experiment [7] came out at 1.9 µM; in [8], 2.8 µM; in experiment [9], 3.4 µM.
On to `CCc1ccc(-c2ccc3c(c2)-c2c(cnn2CC)S(=O)(=O)N3C)cc1`, for which the IC50 was above 30 µM in [10]; above 30 µM in experiment [11]; above 10 µM in experiment [12]; above 10 µM in [1]; above 10 µM in experiment [2]; above 10 µM in experiment [3]. Further, the IC50 in [4], in experiment [5], in [6], in experiment [7], in experiment [8] and in [9] was above 10 µM throughout. The IC50 is 3.2 µM on Focal adhesion kinase 1 [13]; above 10 µM at Focal adhesion kinase 1 [14]; 3.2 µM against Focal adhesion kinase 1 [15]; above 10 µM against Focal adhesion kinase 1 [16]; above 30 µM at Focal adhesion kinase 1 [17]; above 30 µM against Focal adhesion kinase 1 [18]. For the same compound, the IC50 at Focal adhesion kinase 1 [19] was above 30 µM; against Focal adhesion kinase 1 [20], above 30 µM; against Focal adhesion kinase 1 [21] it was 1 µM; on Focal adhesion kinase 1 [22], 3 µM; at Focal adhesion kinase 1 [23] it was 1.3 µM; on Focal adhesion kinase 1 [24], 1.6 µM.
